From PubChem BioAssay
Active and inactive are the calls of the source.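 The calls were made as follows, unless noted: active = viability at or below 10% of carrier control in both of two separate runs; inconclusive = viability at or below 10% in only one of the two runs; inactive = the rest.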

What was measured:
[1] = Her2 expression decrease, cell viability multiplex – SKBR3 breast tumor cells, AlphaScreen, ATP viability, primary screen (AID 461;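 active = Her2 level under about 52% in both replicate screens, with viability over 70% of control, limit read from the data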;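 as to Her2 level: lower value means less Her2 protein in the cells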;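 as to viability: percent of carrier control wells set as 100% viability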); conditions: SKBR3 Her2 protein level, 18-24 h, measured here: SKBR3 viability, ATP luminescence, at 10 µM
[2] = biological target: Receptor tyrosine-protein kinase erbB-2 (Homo sapiens) (UniProt P04626); test: as above; conditions: 18-24 h, at 10 µM, stronger effect = lower value
Receptor tyrosine-protein kinase erbB-2 (Homo sapiens), sequence (P04626 whole entry, looked up): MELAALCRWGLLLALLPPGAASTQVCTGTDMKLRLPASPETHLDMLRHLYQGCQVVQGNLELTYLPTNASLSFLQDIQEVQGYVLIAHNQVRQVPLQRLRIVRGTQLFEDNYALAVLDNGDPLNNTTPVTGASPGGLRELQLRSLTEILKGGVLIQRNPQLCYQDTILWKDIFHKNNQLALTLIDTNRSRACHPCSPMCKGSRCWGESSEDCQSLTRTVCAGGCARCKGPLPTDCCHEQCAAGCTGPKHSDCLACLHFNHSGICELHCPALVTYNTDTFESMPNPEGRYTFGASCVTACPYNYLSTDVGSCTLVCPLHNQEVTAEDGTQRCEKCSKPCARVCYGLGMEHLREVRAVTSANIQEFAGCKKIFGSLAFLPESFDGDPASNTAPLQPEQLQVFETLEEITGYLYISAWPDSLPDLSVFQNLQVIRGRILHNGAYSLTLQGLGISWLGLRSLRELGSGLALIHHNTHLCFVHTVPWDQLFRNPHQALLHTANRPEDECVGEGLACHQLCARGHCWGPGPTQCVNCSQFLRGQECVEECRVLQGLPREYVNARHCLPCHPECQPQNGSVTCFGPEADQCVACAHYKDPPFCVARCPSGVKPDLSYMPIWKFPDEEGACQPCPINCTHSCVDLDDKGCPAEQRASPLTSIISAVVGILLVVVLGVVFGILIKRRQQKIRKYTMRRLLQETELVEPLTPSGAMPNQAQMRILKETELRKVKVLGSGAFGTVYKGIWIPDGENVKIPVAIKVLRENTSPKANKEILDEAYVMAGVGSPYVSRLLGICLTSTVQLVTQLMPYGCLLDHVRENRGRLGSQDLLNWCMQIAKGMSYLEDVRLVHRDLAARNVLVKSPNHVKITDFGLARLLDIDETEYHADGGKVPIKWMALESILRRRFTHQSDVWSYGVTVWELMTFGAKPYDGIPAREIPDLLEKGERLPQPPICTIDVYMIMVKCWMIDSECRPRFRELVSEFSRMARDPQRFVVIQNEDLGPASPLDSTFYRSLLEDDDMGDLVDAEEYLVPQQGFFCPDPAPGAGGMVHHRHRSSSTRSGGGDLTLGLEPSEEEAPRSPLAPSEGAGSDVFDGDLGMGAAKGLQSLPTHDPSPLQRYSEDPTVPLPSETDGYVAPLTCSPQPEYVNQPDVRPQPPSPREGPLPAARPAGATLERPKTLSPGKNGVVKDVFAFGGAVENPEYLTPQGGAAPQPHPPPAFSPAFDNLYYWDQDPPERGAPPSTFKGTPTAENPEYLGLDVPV

[3] = reduced viability of SK-BR-3 breast cancer cells – cell-based, 24 h, human, pilot screen (AID 572); conditions: SK-BR-3 viability, CellTiter-Glo luminescence, at 10 µM, stronger effect = lower value;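 also: compound exposure lasted between 18 and 24 h rather than exactly 24 h; 100% = carrier-treated control wells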
[4] = HUVEC growth inhibition – cell-based, human, primary screen (AID 575;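 active = viability at or below 30% in both replicate assays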;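 also: 100% = median of untreated cell wells with 0.1% DMSO on each plate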); conditions: HUVEC proliferation, CellTiter-Glo luminescence, 72 h; at 10 µM; stronger effect = lower value
Procedure, shortened: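 Timing: 72 h treatment at 37 °C; material: HUVEC primary cells; technique: CellTiter-Glo luminescence measuring cellular ATP; controls: vehicle and MePR control wells; measure: percent of median DMSO-control luminescence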

[5] = H69AR cell proliferation blockers – human, duplicate replicates, primary screen (AID 580;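 active = viability at or under a set limit in both replicates, limit being median viability minus 3 SD, cut at about 48% in these data, passing the limit was not always enough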;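 also: 100% = mean luminescence of untreated wells and 0% = no signal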); conditions: H69AR lung tumor cells viability, ATP luminescence, 72 h; at 10 µM; stronger effect = lower value
[6] = MRP1 drug-resistance reversers in H69AR cells – cell-based, doxorubicin co-treatment, pilot screen (AID 601;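 active = viability loss from added drug above about 55%, and viability with drug at most 40%, in both replicates, limit read from the data, passing the limit was not always enough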); conditions: CellTiter-Glo, 72 h, at 10 µM; for differential viability (reversal): stronger effect = higher value
[7] = yeast transport mutant growth inhibition pilot in 384-well plates, post-Golgi transport modulator project (AID 636; in the data active = inhibition above about 31%); conditions: absorbance 615 nm, about 18 h, stronger effect = higher value
[8] = growth suppression of yeast trafficking mutant, preliminary HTS, modulators of trafficking downstream of Golgi apparatus project, 1536-format plate, OD 615 nm (AID 637; in the data active = inhibition above about 30%); conditions: yeast transport mutant growth, absorbance 615 nm, 18 h; stronger effect = higher value
[9] = H69AR cells + 2 uM doxorubicin, measured here: viability with 2 uM doxorubicin, stronger effect = lower value
[10] = H69AR cells, compound alone cytotoxicity

C=CS(=O)(=O)c1ccc(Oc2ccc(S(=O)(=O)C=C)cc2)cc1
viability [1]: 243%
Her2 level [2]: 21% (active)
viability [3]: 243% (inactive)
viability [4]: 97% (inactive)
viability [5]: 1.27% (active)
differential viability (reversal) ([6]; H69AR cells + 2 uM doxorubicin): 0.405% (inactive)
viability [6, 9]: 0.865%
viability [6, 10]: 1.27%
inhibition [7]: -4.67% (inactive)
inhibition [8]: 1.77% (inactive)

O=C(CS(=O)(=O)Cc1ccccc1)N1CCc2ccccc2C1
viability [1]: 94.5%
Her2 level [2]: 94.5% (inactive)
viability [3]: 94.5% (inactive)
viability [4]: 86.4% (inactive)
viability [5]: 101% (inactive)
differential viability (reversal) ([6]; H69AR cells + 2 uM doxorubicin): 11.5% (inactive)
viability [6, 9]: 89.4%
viability [6, 10]: 101%
inhibition [7]: -5.6% (inactive)
inhibition [8]: -1.61% (inactive)

CCc1nnc(NC(=O)c2cc3ccccc3oc2=O)s1
viability [1]: 104%
Her2 level [2]: 95.5% (inactive)
viability [3]: 104% (inactive)
viability [4]: 118% (inactive)
viability [5]: 89.7% (inactive)
differential viability (reversal) ([6]; H69AR cells + 2 uM doxorubicin): -4.11% (inactive)
viability [6, 9]: 93.8%
viability [6, 10]: 89.7%
inhibition [7]: -5.71% (inactive)
inhibition [8]: -3.65% (inactive)

Cc1cc2cc(CN(CCCN3CCOCC3)C(=O)NC3CCCCC3)c(=O)[nH]c2cc1C
viability [1]: 73.5%
Her2 level [2]: 83% (inactive)
viability [3]: 73.5% (inactive)
viability [4]: 70.2% (inactive)
viability [5]: 82.8% (inactive)
differential viability (reversal) ([6]; H69AR cells + 2 uM doxorubicin): 6.29% (inactive)
viability [6, 9]: 76.5%
viability [6, 10]: 82.8%
inhibition [7]: -5.07% (inactive)
inhibition [8]: -2.26% (inactive)

Cc1ccccc1-n1c(=O)c2ccccc2n2nnnc12
viability [1]: 80%
Her2 level [2]: 112% (inactive)
viability [3]: 80% (inactive)
viability [4]: 101% (inactive)
viability [5]: 93% (inactive)
differential viability (reversal) ([6]; H69AR cells + 2 uM doxorubicin): -1.09% (inactive)
viability [6, 9]: 94.1%
viability [6, 10]: 93%
inhibition [7]: 0% (inactive)
inhibition [8]: -15.6% (inactive)

CCN(C(=O)c1cc2cc3ccc(C)cc3nc2o1)c1ccc(OC)cc1
viability [1]: 85.5%
Her2 level [2]: 99.5% (inactive)
viability [3]: 85.5% (inactive)
viability [4]: 61% (inactive)
viability [5]: 83.1% (inactive)
differential viability (reversal) ([6]; H69AR cells + 2 uM doxorubicin): -12.9% (inactive)
viability [6, 9]: 96%
viability [6, 10]: 83.1%
inhibition [7]: -6.27% (inactive)
inhibition [8]: -6.39% (inactive)

COc1ccc(C(=O)N2CCCc3ccccc32)cc1
viability [1]: 87.5%
Her2 level [2]: 94% (inactive)
viability [3]: 87.5% (inactive)
viability [4]: 116% (inactive)
viability [5]: 104% (inactive)
differential viability (reversal) ([6]; H69AR cells + 2 uM doxorubicin): 11.1% (inactive)
viability [6, 9]: 93%
viability [6, 10]: 104%
inhibition [7]: -4% (inactive)
inhibition [8]: 5.81% (inactive)

COCCCn1c2nc3ccccc3nc2c2c(=O)n(-c3ccccc3OC)cnc21
viability [1]: 97.5%
Her2 level [2]: 100% (inactive)
viability [3]: 97.5% (inactive)
viability [4]: 97.8% (inactive)
viability [5]: 73.7% (inactive)
differential viability (reversal) ([6]; H69AR cells + 2 uM doxorubicin): 6.27% (inactive)
viability [6, 9]: 67.5%
viability [6, 10]: 73.7%
inhibition [7]: -0.8% (inactive)
inhibition [8]: 4.75% (inactive)

O=C(CSc1nnc(-c2ccc(Br)o2)n1Cc1ccccc1)c1ccccc1F
viability [1]: 81.5%
Her2 level [2]: 91% (inactive)
viability [3]: 81.5% (inactive)
viability [4]: 86.3% (inactive)
viability [5]: 64.7% (inactive)
differential viability (reversal) ([6]; H69AR cells + 2 uM doxorubicin): -11.2% (inactive)
viability [6, 9]: 75.9%
viability [6, 10]: 64.7%
inhibition [7]: 3.11% (inactive)
inhibition [8]: -2.13% (inactive)

O=C(CCN1C(=O)COc2ccccc21)NCCN1CCN(c2cccc(Cl)c2)CC1
viability [1]: 94.5%
Her2 level [2]: 84% (inactive)
viability [3]: 94.5% (inactive)
viability [4]: 90.9% (inactive)
viability [5]: 83.8% (inactive)
differential viability (reversal) ([6]; H69AR cells + 2 uM doxorubicin): -11.3% (inactive)
viability [6, 9]: 95.1%
viability [6, 10]: 83.8%
inhibition [7]: -1.04% (inactive)
inhibition [8]: -3.33% (inactive)

O=C(CSc1nnc(CNC(=O)c2cccs2)o1)Nc1cccc(C(F)(F)F)c1
viability [1]: 83.5%
Her2 level [2]: 98.5% (inactive)
viability [3]: 83.5% (inactive)
viability [4]: 82.7% (inactive)
viability [5]: 92.8% (inactive)
differential viability (reversal) ([6]; H69AR cells + 2 uM doxorubicin): 1.86% (inactive)
viability [6, 9]: 90.9%
viability [6, 10]: 92.8%
inhibition [7]: -0.13% (inactive)
inhibition [8]: -7% (inactive)

COc1ccc(-c2nnc(SCC(=O)Nc3ccc(Cl)cc3)n2C)cc1
viability [1]: 82.5%
Her2 level [2]: 104% (inactive)
viability [3]: 82.5% (inactive)
viability [4]: 92.8% (inactive)
viability [5]: 90.2% (inactive)
differential viability (reversal) ([6]; H69AR cells + 2 uM doxorubicin): 8% (inactive)
viability [6, 9]: 82.2%
viability [6, 10]: 90.2%
inhibition [7]: -0.93% (inactive)
inhibition [8]: -9.21% (inactive)

O=C(CSc1nnc(CNC(=O)c2cccs2)o1)NCCc1ccccc1
viability [1]: 104%
Her2 level [2]: 103% (inactive)
viability [3]: 104% (inactive)
viability [4]: 92.4% (inactive)
viability [5]: 101% (inactive)
differential viability (reversal) ([6]; H69AR cells + 2 uM doxorubicin): 2.05% (inactive)
viability [6, 9]: 98.6%
viability [6, 10]: 101%
inhibition [7]: -0.9% (inactive)
inhibition [8]: -3% (inactive)

CC(=O)c1cccc(S(=O)(=O)N2CCC(n3nnc4cc(F)ccc43)CC2)c1
viability [1]: 88%
Her2 level [2]: 92.5% (inactive)
viability [3]: 88% (inactive)
viability [4]: 92.9% (inactive)
viability [5]: 93.9% (inactive)
differential viability (reversal) ([6]; H69AR cells + 2 uM doxorubicin): 8.11% (inactive)
viability [6, 9]: 85.8%
viability [6, 10]: 93.9%
inhibition [7]: -5.14% (inactive)
inhibition [8]: -2.62% (inactive)

CC(C)C(NC(=O)c1ccccc1NC(=O)c1ccco1)C(=O)O (stereo not given)
viability [1]: 114%
Her2 level [2]: 77.5% (inactive)
viability [3]: 114% (inactive)
viability [4]: 94.8% (inactive)
viability [5]: 91.6% (inactive)
differential viability (reversal) ([6]; H69AR cells + 2 uM doxorubicin): 2.44% (inactive)
viability [6, 9]: 89.1%
viability [6, 10]: 91.6%
inhibition [7]: -8.24% (inactive)
inhibition [8]: 6.98% (inactive)

CC(C)N(C=O)C1(C(=O)NC2CCCCC2)CCCCC1
viability [1]: 100%
Her2 level [2]: 106% (inactive)
viability [3]: 100% (inactive)
viability [4]: 97.9% (inactive)
viability [5]: 112% (inactive)
differential viability (reversal) ([6]; H69AR cells + 2 uM doxorubicin): 13.7% (inactive)
viability [6, 9]: 97.9%
viability [6, 10]: 112%
inhibition [7]: -0.53% (inactive)
inhibition [8]: -6.61% (inactive)
